# Measured values reported in ChEMBL document CHEMBL1138661, “Design, synthesis, and structure-activity relationship studies of 3,4,6-triphenylpyran-2-ones as selective cyclooxygenase-2 inhibitors” (J Med Chem, 2004).
# Columns and labels:
# Rattus norvegicus [1] = species: Rattus norvegicus; experiment: Percent inhibition of analgesic activity in a rat model 4% NaCl-induced abdominal constriction assay at 30 min; format: functional, Abdomen
# How it was run: (§1)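 Male Sprague-Dawley rats given test compound orally at 5 mg/kg. Writhing (abdominal constriction) induced by 4% NaCl. Inhibition of writhing scored at 30 or 60 min after dosing. Mean ± SEM, n = 4-6.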
# [2] = molecular target: T1, Prostaglandin G/H synthase 1 (Ovis aries, UniProt P05979); experiment: Inhibition of ovine Prostaglandin G/H synthase 1
# T1 sequence (P05979 whole entry): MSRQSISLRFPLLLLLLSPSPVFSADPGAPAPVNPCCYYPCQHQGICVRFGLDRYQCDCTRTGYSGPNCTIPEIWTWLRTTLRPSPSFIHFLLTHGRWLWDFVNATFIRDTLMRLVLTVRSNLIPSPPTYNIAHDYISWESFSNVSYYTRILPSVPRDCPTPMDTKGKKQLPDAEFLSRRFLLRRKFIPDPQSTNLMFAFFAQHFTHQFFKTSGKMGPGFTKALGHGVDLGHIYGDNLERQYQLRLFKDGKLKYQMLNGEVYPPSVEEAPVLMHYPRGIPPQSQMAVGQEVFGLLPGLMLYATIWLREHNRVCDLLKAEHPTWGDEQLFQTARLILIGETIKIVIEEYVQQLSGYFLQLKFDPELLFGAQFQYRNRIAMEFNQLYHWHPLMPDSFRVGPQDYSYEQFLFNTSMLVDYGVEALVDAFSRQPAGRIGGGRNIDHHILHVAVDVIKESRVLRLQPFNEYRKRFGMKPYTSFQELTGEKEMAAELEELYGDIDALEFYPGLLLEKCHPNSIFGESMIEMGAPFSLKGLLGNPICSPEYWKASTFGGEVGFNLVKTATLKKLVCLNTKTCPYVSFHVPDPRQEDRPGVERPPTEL
# How it was run: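 Ovine COX-1 with heme in 0.1 M Tris-HCl pH 8.0, 5 mM EDTA, 2 mM phenol. Test drug from DMSO stock at 0.001–100 μM final, preincubated 5 min at 37 °C. Arachidonic acid added, stopped with 1 M HCl after 2 min. IC50 from concentration–inhibition curve, duplicate determinations.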
# Rattus norvegicus [3] = species: Rattus norvegicus; experiment: Percent inhibition of analgesic activity in a rat model 4% NaCl-induced abdominal constriction assay at 60 min; format: functional, Abdomen; how it was run: as §1
# [4] = molecular target: T2, Prostaglandin G/H synthase 2 (Rattus norvegicus) (UniProt P35355)
# T2 sequence (whole entry): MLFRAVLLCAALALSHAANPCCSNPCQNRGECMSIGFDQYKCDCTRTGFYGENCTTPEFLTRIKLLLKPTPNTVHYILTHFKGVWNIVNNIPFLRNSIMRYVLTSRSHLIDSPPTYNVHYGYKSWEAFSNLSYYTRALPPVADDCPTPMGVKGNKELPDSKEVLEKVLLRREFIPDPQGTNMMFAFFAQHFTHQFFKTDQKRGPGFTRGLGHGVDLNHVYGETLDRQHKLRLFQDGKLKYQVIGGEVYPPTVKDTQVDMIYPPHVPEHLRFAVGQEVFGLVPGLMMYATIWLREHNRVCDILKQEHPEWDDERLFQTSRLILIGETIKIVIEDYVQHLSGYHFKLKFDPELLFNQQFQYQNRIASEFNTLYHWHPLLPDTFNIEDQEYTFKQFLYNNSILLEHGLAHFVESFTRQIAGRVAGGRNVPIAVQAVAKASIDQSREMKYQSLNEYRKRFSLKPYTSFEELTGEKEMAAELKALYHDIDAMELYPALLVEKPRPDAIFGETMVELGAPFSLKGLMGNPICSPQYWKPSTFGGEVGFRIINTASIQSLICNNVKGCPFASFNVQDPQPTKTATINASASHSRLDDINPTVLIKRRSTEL
SMILES,Inhibition (Rattus norvegicus [1]),IC50 [2],Inhibition (Rattus norvegicus [3]),ID50 [4]
COc1ccc(-c2cc(-c3ccc(S(C)(=O)=O)cc3)c(-c3ccncc3)c(=O)o2)cc1,58.3%,> 100 µM,55%,21.4 mg/kg
CCOc1ccc(-c2cc(-c3ccc(F)cc3)c(-c3ccc(S(C)(=O)=O)cc3)c(=O)o2)cc1,,3.2 µM,,
CS(=O)(=O)c1ccc(-c2c(-c3cccnc3)cc(-c3ccccc3)oc2=O)cc1,,3 µM,,
CCc1ccc(-c2cc(-c3ccccc3)c(-c3ccc(S(C)(=O)=O)cc3)c(=O)o2)cc1,,> 100 µM,,
CS(=O)(=O)c1ccc(-c2cc(-c3ccc(C(F)(F)F)cc3)oc(=O)c2-c2ccccc2)cc1,,25.3 µM,,
Cc1ccc(-c2cc(-c3ccccc3)c(-c3ccc(S(C)(=O)=O)cc3)c(=O)o2)cc1,,> 100 µM,,
CCOc1ccc(-c2cc(-c3ccccc3)c(-c3ccc(N=[N+]=[N-])cc3)c(=O)o2)cc1,,> 100 µM,,
CCOc1ccc(-c2cc(-c3ccc(S(C)(=O)=O)cc3)c(-c3ccc(F)cc3)c(=O)o2)cc1,,1.07 µM,,
Cc1ccc(-c2cc(-c3ccc(S(C)(=O)=O)cc3)c(-c3ccccc3)c(=O)o2)cc1,,> 100 µM,,
CCc1ccc(-c2cc(-c3ccc(S(C)(=O)=O)cc3)c(-c3ccccc3)c(=O)o2)cc1,,> 100 µM,,
COc1ccc(-c2cc(-c3ccc(F)cc3)c(-c3ccc(S(C)(=O)=O)cc3)c(=O)o2)cc1,,20 µM,,
CS(=O)(=O)c1ccc(-c2c(-c3ccccc3)cc(-c3ccc([N+](=O)[O-])cc3)oc2=O)cc1,,> 100 µM,,
COc1ccc(-c2cc(-c3cccnc3)c(-c3ccc(S(C)(=O)=O)cc3)c(=O)o2)cc1,,0.44 µM,,
CSc1ccc(-c2cc(-c3ccccc3)c(-c3ccc(S(C)(=O)=O)cc3)c(=O)o2)cc1,72%,37.7 µM,64.7%,7.9 mg/kg
CS(=O)(=O)c1ccc(-c2cc(-c3ccccc3)oc(=O)c2-c2ccccc2)cc1,,> 100 µM,,
CS(=O)(=O)c1ccc(-c2c(-c3ccccc3)cc(-c3ccc(N)cc3)oc2=O)cc1,,32.5 µM,,
CSc1ccc(-c2cc(-c3ccccc3)c(-c3ccc(N=[N+]=[N-])cc3)c(=O)o2)cc1,,30 µM,,
COc1ccc(-c2cc(-c3ccccc3)c(-c3ccc(N=[N+]=[N-])cc3)c(=O)o2)cc1,47.2%,> 100 µM,55.5%,5.6 mg/kg

SMILES,Inhibition (Rattus norvegicus [1]),IC50 [2],Inhibition (Rattus norvegicus [3]),ID50 [4]
CS(=O)(=O)c1ccc(-c2cc(-c3ccccc3)oc(=O)c2-c2ccncc2)cc1,,> 100 µM,,
CS(=O)(=O)c1ccc(-c2c(-c3ccccc3)cc(-c3ccc(C(F)(F)F)cc3)oc2=O)cc1,,> 100 µM,,
CCOc1ccc(-c2cc(-c3ccc(S(C)(=O)=O)cc3)c(-c3ccccc3)c(=O)o2)cc1,,31.6 µM,,
COc1ccc(-c2cc(-c3ccccc3)c(-c3ccc(S(C)(=O)=O)cc3)c(=O)o2)cc1,37.5%,> 100 µM,69%,19.2 mg/kg
CCOc1ccc(-c2cc(-c3ccccc3)c(-c3ccc(S(C)(=O)=O)cc3)c(=O)o2)cc1,58.3%,> 100 µM,75%,5.6 mg/kg
COc1ccc(-c2cc(-c3ccc(S(C)(=O)=O)cc3)c(-c3ccccc3)c(=O)o2)cc1,,31.5 µM,,
CS(=O)(=O)c1ccc(-c2c(-c3ccccc3)cc(-c3ccc(F)cc3)oc2=O)cc1,,> 100 µM,,
CS(=O)(=O)c1ccc(-c2c(-c3ccccc3)cc(-c3ccc(O)cc3)oc2=O)cc1,,> 100 µM,,
Cc1ccc(-c2cc(C(F)(F)F)nn2-c2ccc(S(N)(=O)=O)cc2)cc1 [CELECOXIB],69.33%,,,
COc1ccc(-c2cc(-c3ccc(S(C)(=O)=O)cc3)c(-c3ccc(F)cc3)c(=O)o2)cc1,,10.7 µM,,
CS(=O)(=O)c1ccc(-c2cc(-c3ccc(F)cc3)oc(=O)c2-c2ccccc2)cc1,,11 µM,,
COc1ccc(-c2cc(-c3ccc(S(C)(=O)=O)cc3)c(-c3cccnc3)c(=O)o2)cc1,,0.15 µM,,
CSc1ccc(-c2cc(-c3ccc(F)cc3)c(-c3ccc(S(C)(=O)=O)cc3)c(=O)o2)cc1,,> 100 µM,,
CS(=O)(=O)c1ccc(-c2cc(-c3ccccc3)c(-c3ccccc3)c(=O)o2)cc1,,> 100 µM,,
CSc1ccc(-c2cc(-c3ccc(S(C)(=O)=O)cc3)c(-c3ccccc3)c(=O)o2)cc1,,31.2 µM,,
CS(=O)(=O)c1ccc(-c2c(-c3ccccc3)cc(-c3ccccc3)oc2=O)cc1,,> 100 µM,,
CS(=O)(=O)c1ccc(-c2cc(-c3ccccc3)oc(=O)c2-c2cccnc2)cc1,,3.2 µM,,
